Experimental findings from ChEMBL document CHEMBL5030522, “A Convenient Chemoenzymatic Preparation of Chimeric Macrocyclic Peptide Antibiotics with Potent Activity against Gram-Negative Pathogens” (2021) are described below.

Format in all cases: functional
Assay [1] has as its system Acinetobacter baumannii. The experiment in a line: Antibacterial activity against Acinetobacter baumannii ATCC 9955 assessed as inhibition of bacterial growth after 16 hrs by broth microdilution method. The essentials:
(§1)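 MIC per CLSI broth microdilution. Strains streaked from glycerol stocks on blood agar, 16 h at 37 °C. Single colonies inoculated into cation-adjusted Mueller-Hinton broth (10 mg L–1 Mg2+, 25 mg L–1 Ca2+). Peptides serially diluted in this broth with 0.002% (v/v) final polysorbate-80 in polypropylene plates. Inoculum 5 × 10^5 CFU mL–1. Plates sealed, 16 h at 37 °C, growth scored visually. MIC in μg/mL, triplicates on two separate days.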
A general note: In broth dilution the organism is exposed to a series of concentrations in liquid medium.

For assay [2], the system named is Acinetobacter baumannii. The assay is described as follows: Antibacterial activity against Acinetobacter baumannii ATCC 17978 assessed as inhibition of bacterial growth after 16 hrs by broth microdilution method. The essentials: as §1
Assay [3] deals with Acinetobacter baumannii. The assay is described as follows: Antibacterial activity against multidrug-resistant Acinetobacter baumannii assessed as inhibition of bacterial growth after 16 hrs by broth microdilution method. The essentials:
(§2)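 CLSI broth microdilution. Strains grown from glycerol stocks on blood agar 16 h at 37 °C; colonies used to inoculate CAMHB containing 10 mg L–1 Mg2+ and 25 mg L–1 Ca2+. Peptides dissolved in CAMHB with 0.002% (v/v) final polysorbate-80, serially diluted in polypropylene plates; inoculum 5 × 10^5 CFU mL–1. Sealed, 16 h at 37 °C, growth scored visually. MIC in μg/mL; three or more measurements on multiple days.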

Assay [4] deals with Klebsiella pneumoniae. The assay is described as follows: Antibacterial activity against Klebsiella pneumoniae ATCC 11228 assessed as inhibition of bacterial growth after 16 hrs by broth microdilution method. The essentials: as §1
The subject of assay [5] is Klebsiella pneumoniae. The experiment in a line: Antibacterial activity against Klebsiella pneumoniae producing NDM1 assessed as inhibition of bacterial growth after 16 hrs by broth microdilution method. The method, boiled down:
as §1

For assay [6], the system named is Pseudomonas aeruginosa. The assay is described as follows: Antibacterial activity against Pseudomonas aeruginosa producing NDM1 assessed as inhibition of bacterial growth after 16 hrs by broth microdilution method. The method, boiled down:
as §2

For assay [7], the system named is Pseudomonas aeruginosa. The experiment in a line: Antibacterial activity against Pseudomonas aeruginosa M-120 assessed as inhibition of bacterial growth after 16 hrs by broth microdilution method. The essentials:
as §1

Assay [8] deals with Escherichia coli. The assay is described as follows: Antibacterial activity against Escherichia coli producing NDM1 assessed as inhibition of bacterial growth after 16 hrs by broth microdilution method. The method, boiled down: as §2
Assay [9] relates to Escherichia coli. The experiment in a line: Antibacterial activity against Escherichia coli producing MCR2 assessed as inhibition of bacterial growth after 16 hrs by broth microdilution method. The method, boiled down:
as §1

In assay [10] the test system is Escherichia coli. The experiment in a line: Antibacterial activity against Escherichia coli producing MCR3 assessed as inhibition of bacterial growth after 16 hrs by broth microdilution method. The method, boiled down: as §1
The test system of assay [11] is Staphylococcus aureus. The assay is described as follows: Antibacterial activity against methicillin resistant Staphylococcus aureus USA300 by measuring MIC after 16 hrs by broth microdilution method. The method, boiled down: as §2
The test system of assay [12] is Pseudomonas aeruginosa. The assay is described as follows: Antibacterial activity against Pseudomonas aeruginosa NRZ 08418 producing NDM1 assessed as inhibition of bacterial growth after 16 hrs by broth microdilution method. The essentials: as §1
Assay [13] relates to Escherichia coli. The assay is described as follows: Antibacterial activity against Escherichia coli ATCC 35218 assessed as inhibition of bacterial growth after 16 hrs by broth microdilution method. The essentials: as §1
Assay [14] relates to Escherichia coli. The assay is described as follows: Antibacterial activity against Escherichia coli producing MCR1 assessed as inhibition of bacterial growth after 16 hrs by broth microdilution method. The method, boiled down: as §1
Assay [15] has as its system Pseudomonas aeruginosa. The assay is described as follows: Antibacterial activity against Pseudomonas aeruginosa ATCC 27853 assessed as inhibition of bacterial growth after 16 hrs by broth microdilution method. The essentials: as §1
Assay [16] has as its system Acinetobacter baumannii. The assay is described as follows: Antibacterial activity against Acinetobacter baumannii NRZ 00687 producing NDM2 assessed as inhibition of bacterial growth after 16 hrs by broth microdilution method. The method, boiled down:
as §1

Values after ≈ are worked out from the molar mass of the structure shown. Numbered stars: 1 amine (or outer) side, 2 acyl side, 3 side chain; on linkers, the order of the positions; unused ones are H or OH. Bridge positions count the residues as written; N and C are the ends. Square brackets hold non-standard residues; d marks the D form. Peptide text beside a SMILES is read from it. I, II: the chains in the order shown. X3 = NC(=O)[C@H](Cc1cn(CCCCC(=O)[*:2])nn1)N[*:1]; X2 = NC(=O)[C@H](Cc1cn(CC(=O)[*:2])nn1)N[*:1]; Tle = CC(C)(C)[C@H](N)C(=O)O; dDab = NCC[C@@H](N)C(=O)O; hSer = N[C@@H](CCO)C(=O)O; Dab = NCC[C@H](N)C(=O)O

As a reminder, the MIC is the smallest concentration in the dilution series that meets the test's criterion for growth inhibition. `CC(C)C[C@@H]1NC(=O)[C@@H](Cc2ccccc2)NC(=O)[C@H](CCN)NC(=O)[C@@H](NC(=O)[C@H](CCN)NC(=O)[C@@H](NC(=O)[C@H](CCN)NC(=O)CC[C@@H]2NC(=O)[C@H](CCN)NC(=O)[C@H](Cc3ccc(O)cc3)NC(=O)[C@H]([C@@H](C)O)NC(=O)[C@H](C(C)C)NC(=O)[C@@H]3CCCN3C(=O)[C@@H](C)NC(=O)[C@H](CO)NC(=O)[C@H](C)NC(=O)[C@H](C(C)(C)C)NC(=O)[C@H](CCO)NC(=O)[C@H](Cc3c[nH]c4ccccc34)NC(=O)[C@H](CCO)NC(=O)[C@@H](CCN)NC2=O)[C@@H](C)O)CCNC(=O)[C@H]([C@@H](C)O)NC(=O)[C@H](CCN)NC(=O)[C@H](CCN)NC1=O` (I: cyclo([dDab][hSer]W[hSer][Tle]AS[dA]PVTY[Dab]E) / II: [Dab]T[Dab][Dab][Dab][dF]L[Dab][Dab]T; amide I:14-II:N; lactam II:4-II:C): the MIC in [1] came out at 0.2 µg/mL (≈ 0.0779 µM); in assay [2], 0.4 µg/mL (≈ 0.156 µM); in assay [3], 0.4 µg/mL (≈ 0.156 µM); in [4], 0.2 µg/mL (≈ 0.0779 µM); in assay [5], 0.4 µg/mL (≈ 0.156 µM); in [6] it was 0.8 µg/mL (≈ 0.312 µM). Also, the MIC is 1.6 µg/mL (≈ 0.624 µM) in assay [7]; 0.1 µg/mL (≈ 0.039 µM) in assay [8]; 0.4 µg/mL (≈ 0.156 µM) in [9]; 0.4 µg/mL (≈ 0.156 µM) in [10]; more than 6.4 µg/mL in assay [11].

For the molecule `CC(C)C[C@@H]1NC(=O)[C@@H](CC(C)C)NC(=O)[C@H](CCN)NC(=O)[C@@H](NC(=O)[C@H](CCN)NC(=O)[C@@H](NC(=O)CCCCn2cc(C[C@H](NC(=O)CC[C@@H]3NC(=O)[C@H](CCN)NC(=O)[C@H](Cc4ccc(O)cc4)NC(=O)[C@H]([C@@H](C)O)NC(=O)[C@H](C(C)C)NC(=O)[C@@H]4CCCN4C(=O)[C@@H](C)NC(=O)[C@H](CO)NC(=O)[C@H](C)NC(=O)[C@H](C(C)(C)C)NC(=O)[C@H](CCO)NC(=O)[C@H](Cc4c[nH]c5ccccc45)NC(=O)[C@H](CCO)NC(=O)[C@@H](CCN)NC3=O)C(N)=O)nn2)[C@@H](C)O)CCNC(=O)[C@H]([C@@H](C)O)NC(=O)[C@H](CCN)NC(=O)[C@H](CCN)NC1=O` (I: cyclo([dDab][hSer]W[hSer][Tle]AS[dA]PVTY[Dab]E) / II: T[Dab][Dab][Dab][dL]L[Dab][Dab]T; linker I:14-II:N via X3; lactam II:3-II:C), the MIC in assay [1] is 2 µg/mL (≈ 0.749 µM); in [2] it was 1 µg/mL (≈ 0.375 µM); in [3], 2 µg/mL (≈ 0.749 µM); in assay [4], 2 µg/mL (≈ 0.749 µM); in [5] it was 4 µg/mL (≈ 1.5 µM); in assay [12], 4 µg/mL (≈ 1.5 µM). Also, the MIC in assay [6] was 2 µg/mL (≈ 0.749 µM); in assay [13], 1 µg/mL (≈ 0.375 µM); in assay [14], 4 µg/mL (≈ 1.5 µM); in [9], 4 µg/mL (≈ 1.5 µM); in assay [11] it was more than 64 µg/mL.

`CC(C)C[C@@H]1NC(=O)[C@@H](CC(C)C)NC(=O)[C@H](CCN)NC(=O)[C@@H](NC(=O)[C@H](CCN)NC(=O)[C@@H](NC(=O)[C@H](CCN)NC(=O)CC[C@@H]2NC(=O)[C@H](CCN)NC(=O)[C@H](Cc3ccc(O)cc3)NC(=O)[C@H]([C@@H](C)O)NC(=O)[C@H](C(C)C)NC(=O)[C@@H]3CCCN3C(=O)[C@@H](C)NC(=O)[C@H](CO)NC(=O)[C@H](C)NC(=O)[C@H](C(C)(C)C)NC(=O)[C@H](CCO)NC(=O)[C@H](Cc3c[nH]c4ccccc34)NC(=O)[C@H](CCO)NC(=O)[C@@H](CCN)NC2=O)[C@@H](C)O)CCNC(=O)[C@H]([C@@H](C)O)NC(=O)[C@H](CCN)NC(=O)[C@H](CCN)NC1=O` (I: cyclo([dDab][hSer]W[hSer][Tle]AS[dA]PVTY[Dab]E) / II: [Dab]T[Dab][Dab][Dab][dL]L[Dab][Dab]T; amide I:14-II:N; lactam II:4-II:C): the MIC in [1] came out at 0.2 µg/mL (≈ 0.079 µM); in assay [3], 0.2 µg/mL (≈ 0.079 µM); in assay [5], 0.8 µg/mL (≈ 0.316 µM); in [12] it was 0.8 µg/mL (≈ 0.316 µM); in assay [6], 0.4 µg/mL (≈ 0.158 µM); in assay [13] it was 0.2 µg/mL (≈ 0.079 µM). Besides, the MIC in assay [8] is 0.1 µg/mL (≈ 0.0395 µM); in [14], 0.2 µg/mL (≈ 0.079 µM); in assay [9], 0.2 µg/mL (≈ 0.079 µM); in assay [10] it was 0.2 µg/mL (≈ 0.079 µM); in [11] it was more than 6.4 µg/mL.

For the molecule `CC[C@H](C)CCCCC(=O)N[C@@H](CCN)C(=O)N[C@H](C(=O)N[C@@H](CCN)C(=O)N[C@H]1CCNC(=O)[C@H]([C@@H](C)O)NC(=O)[C@H](CCN)NC(=O)[C@H](CCN)NC(=O)[C@H](CC(C)C)NC(=O)[C@@H](CC(C)C)NC(=O)[C@H](CCN)NC1=O)[C@@H](C)O`, the MIC in [1] was determined as 0.4 µg/mL (≈ 0.342 µM); in assay [2], 0.4 µg/mL (≈ 0.342 µM); in assay [3], 0.4 µg/mL (≈ 0.342 µM); in [4], 0.1 µg/mL (≈ 0.0855 µM); in assay [5], 1.6 µg/mL (≈ 1.37 µM); in assay [15], 1.6 µg/mL (≈ 1.37 µM). The MIC in assay [12] is 0.8 µg/mL (≈ 0.684 µM); in assay [6] it was 0.4 µg/mL (≈ 0.342 µM); in [7], 0.8 µg/mL (≈ 0.684 µM); in [13] it was 0.1 µg/mL (≈ 0.0855 µM); in assay [8], 0.1 µg/mL (≈ 0.0855 µM); in [14], 3.2 µg/mL (≈ 2.74 µM). For the same molecule, the minimum inhibitory concentration (MIC) in [9] is more than 6.4 µg/mL; in assay [10], 3.2 µg/mL (≈ 2.74 µM); in assay [11] it was more than 6.4 µg/mL; in [16], 0.2 µg/mL (≈ 0.171 µM).

In the case of `CC(C)C[C@@H]1NC(=O)[C@@H](CC(C)C)NC(=O)[C@H](CCN)NC(=O)[C@@H](NC(=O)Cn2cc(C[C@H](NC(=O)CC[C@@H]3NC(=O)[C@H](CCN)NC(=O)[C@H](Cc4ccc(O)cc4)NC(=O)[C@H]([C@@H](C)O)NC(=O)[C@H](C(C)C)NC(=O)[C@@H]4CCCN4C(=O)[C@@H](C)NC(=O)[C@H](CO)NC(=O)[C@H](C)NC(=O)[C@H](C(C)(C)C)NC(=O)[C@H](CCO)NC(=O)[C@H](Cc4c[nH]c5ccccc45)NC(=O)[C@H](CCO)NC(=O)[C@@H](CCN)NC3=O)C(N)=O)nn2)CCNC(=O)[C@H]([C@@H](C)O)NC(=O)[C@H](CCN)NC(=O)[C@H](CCN)NC1=O` (I: cyclo([dDab][hSer]W[hSer][Tle]AS[dA]PVTY[Dab]E) / II: [Dab][Dab][dL]L[Dab][Dab]T; linker I:14-II:N via X2; lactam II:1-II:C), the MIC in assay [1] is 64 µg/mL (≈ 26.4 µM); in assay [3], 32 µg/mL (≈ 13.2 µM); in [4] it was 16 µg/mL (≈ 6.6 µM); in assay [15] it was 64 µg/mL (≈ 26.4 µM); in assay [12], 64 µg/mL (≈ 26.4 µM); in assay [6], 32 µg/mL (≈ 13.2 µM). Besides, the MIC was 64 µg/mL (≈ 26.4 µM) in assay [7]; 32 µg/mL (≈ 13.2 µM) in [9]; 64 µg/mL (≈ 26.4 µM) in assay [10]; more than 64 µg/mL in [11]; 64 µg/mL (≈ 26.4 µM) in assay [16].
